Where two headings read alike, the source gives them in different places.
Legend:
[1] = system: B-ALL PDXs; test: Ex vivo cytotoxicity assay; type: cell-based, human
How it was run: (§1)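 Patient-derived xenograft leukemia cells were cultured ex vivo in AIM V medium at a density optimized for each xenograft (1–5 × 10⁶ cells per mL). ALL-11 cells were lentivirally transduced with AKR1C3 or with empty vector. Viability was read by resazurin or CellTiter-Glo. IC₅₀ was interpolated from nonlinear regression curves, with three biological experiments.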

[2] = system: T-ALL PDXs; test: Ex vivo cytotoxicity assay; type: cell-based, human
How it was run: as §1

[3] = system: ALL-11/AKR1C3; test: Ex vivo cytotoxicity assay on ALL-11 PDX overexpressing AKR1C3; type: cell-based; conditions: Homo sapiens, 48 h
How it was run: as §1

[4] = system: ALL-11/EV; test: Ex vivo cytotoxicity assay on ALL-11 PDX empty vector; type: cell-based; conditions: Homo sapiens, 48 h
How it was run: as §1

[5] = ACHM-025 pharmacokinetic analysis of murine plasma; type: in vivo; conditions: female, NSG, mouse, ip, 25 mg/kg, across the dose levels 5, 10, 25 mg/kg IP
[6] = ACHM-025 pharmacokinetic analysis of murine brain; type: in vivo; conditions: female, NSG, mouse, intraperitoneal, 25 mg/kg
[7] = Plasma protein binding; type: in vitro ADME; conditions: mouse
[8] = Plasma protein binding; type: in vitro ADME; conditions: human
[9] = ACHM-025 tolerability in naïve immunodeficient mice; type: in vivo, mouse; conditions: 25 mg/kg via IP weekly ×3
[10] = system: T-ALL PDX (ALL-31); test: In vivo efficacy, conventional study, T-ALL PDX ALL-31 in NSG mice; set-up: species or system human; conditions: 25 mg/kg IP Days 0, 7, 14
[11] = system: T-ALL PDX (ALL-8); test: In vivo dose response study, conventional, T-ALL PDX ALL-8 in NSG mice; set-up: species or system human
[12] = system: 25 T-ALL PDXs; test: In vivo single mouse trial; set-up: species or system human; conditions: 25 mg/kg IP Days 0, 7, 14
[13] = system: ALL-11/AKR1C3; test: In vivo efficacy against ALL-11/AKR1C3 in mice; set-up: species or system human; conditions: 25 mg/kg IP Days 0, 7, 14
How it was run: (§2)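 Mice engrafted with the patient-derived xenograft were dosed IP and their peripheral blood % human CD45⁺ was monitored. An event was defined as huCD45⁺ >25% in PB. Event-free survival of treated and vehicle cohorts was compared as T-C and T/C. Studies used either n = 6 mice per treatment or single-mouse testing (n = 1).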

[14] = system: ALL-11/EV; test: In vivo efficacy against ALL-11/EV in mice; set-up: species or system human; conditions: 25 mg/kg IP Days 0, 7, 14
How it was run: as §2

[15] = system: T-ALL PDX (ALL-8); test: In vivo consolidation therapy comparison, ALL-8 in NSG mice; set-up: species or system human
How it was run: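 ALL-8-engrafted mice received test compound 5 mg/kg IP on Days 0 and 7, alone or with Ara-C and 6-mercaptopurine (each 12.5 mg/kg IP, Days 0–4 and 7–11). Comparators were cyclophosphamide (75 mg/kg IP, Days 0 and 7) and vehicle. Human CD45⁺ in PB was tracked over time. At Day 28, or at event for vehicle, PB, BM and spleen were assessed as % huCD45⁺ of mouse CD45⁺ (3 mice).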

[16] = system: T-ALL PDX (ALL-8); test: In vivo relapsed/refractory therapy comparison; set-up: species or system human
[17] = system: T-ALL PDX (ALL-8); test: Histopathologic analysis of mouse skull and brain to assess tumor burden; type: in vivo, human; conditions: 10 mg/kg IP Days 0, 7, 14
[18] = system: T-ALL PDX (ALL-8); test: Minimal residual disease; type: in vivo, human; conditions: not within the quantitative range of the assay
[19] = Preliminary tolerability studies in cynomolgus monkeys; type: in vivo, cynomolgus monkey
[20] = system: T-ALL PDX (ALL-8); conditions: OBI-3424 2.5 mg/kg, PR-104 200 mg/kg; cited from earlier work
[21] = system: T-ALL PDX (ALL-31); conditions: OBI-3424 2.5 mg/kg, PR-104 200 mg/kg; cited from earlier work
[22] = ACHM-025 10 mg/kg IP Days 0, 7, 14, nelarabine 125 mg/kg IP Days 0–4, 14–18, alone or combined

CN1CCN(S(=O)(=O)c2cc([N+](=O)[O-])ccc2N(CCOS(C)(=O)=O)CCOS(C)(=O)=O)CC1 [ACHM-025, ((2-((4-methylpiperazin-1-yl)sulfonyl)-4-nitrophenyl)azanediyl)bis(ethane-2,1-diyl) dimethanesulfonate]
IC50 ([1]; Homo sapiens, 48 h, read-out: Median IC50, median of 6 B-ALL PDXs, 48 h): 840 nM
IC50 ([2]; Homo sapiens, 48 h, read-out: Median IC50, median of 6 T-ALL PDXs, 48 h): 29 nM
IC50 [3]: 13.1 nM
IC50 [4]: 1260 nM
Cmax ([5]; Cmax): 1600 to 9300 nM
AUC(0-inf) ([5]; total plasma exposure (AUC0-inf)): 0.5 to 3.3 µM·h
concentration at 0.25 h [6]: 140 nM
fraction unbound at 5 µmol/L [7]: 0.569
fraction unbound at 5 µmol/L [8]: 0.646
Tolerability [9]: well tolerated
Median EFS [10]: > 332 days
human leukemia cells in the murine peripheral blood (PB) [10]: < 1%
mice that did not relapse over the >300-day observation period following the last treatment [10]: 3 out of 5
time for which human leukemia cells in PB <1% was maintained [10]: 10 consecutive weeks
ORM ([11]; 10 mg/kg IP Days 0, 7, 14): MCRs
ORM ([11]; 15 mg/kg IP Days 0, 7, 14): MCRs
ORM ([11]; 25 mg/kg IP Days 0, 7, 14): MCRs
mice with no detectable human leukemia cells in the PB at 250 days after the last treatment ([11]; 25 mg/kg IP Days 0, 7, 14): 5 out of 6
human leukemia cells in the PB, BM, spleen, kidney or liver at Day 28 ([11]; any of the three doses (10, 15 or 25 mg/kg)): no detectable human leukemia cells
PDXs that did not reach event during the 250 day monitoring period following the final treatment [12]: 7/25
Treated EFS [13]: 104 days
Treated EFS [14]: 49.1 days
human leukemia levels in the PB, BM and spleen at Day 28 ([15]; ACHM-025 5 mg/kg IP Days 0, 7): undetectable levels
human leukemia cells in the murine PB ([15]; ACHM-025 5 mg/kg IP Days 0, 7, for six consecutive weeks): < 1%
human leukemia cells in the BM at Day 28 by flow cytometry [16]: no detectable human leukemia cells
EFS (median event free survival) [16, 22]: 207 days
ORM [16, 22]: MCRs
T-C [16, 22]: 198 days
T/C [16, 22]: 22.5 days
leukemic infiltration of the calvarial bone marrow at Day 28 (H&E, TdT) [17]: no observable leukemic infiltration
MRD in BM samples at Day 28 (PCR-based assay) [18]: MRD positive
single dose-limiting toxicity ([19]; 0.6 mg/kg): neutropenia
all other hematological, clinical chemistry, urinalysis and histopathology parameters ([19]; 2.0 mg/kg, the highest dose tested): within normal range
well tolerated doses ([19]; preliminary studies): ≤ 0.5 mg/kg

CS(=O)(=O)OCCN(CCBr)c1c(C(=O)NCCO)cc([N+](=O)[O-])cc1[N+](=O)[O-] [PR-104A, reference compound]
IC50 ([1]; read-out: Median IC50, median of B-ALL PDXs): 26600 nM
IC50 ([2]; read-out: Median IC50, median of T-ALL PDXs): 1800 nM

CS(=O)(=O)OCCN(CCBr)c1c(C(=O)NCCOP(=O)(O)O)cc([N+](=O)[O-])cc1[N+](=O)[O-] [PR-104]
delay of leukemia progression [20]: 54.3 days
delay of leukemia progression [21]: 44.4 days

COc1nc(N)nc2c1ncn2[C@@H]1O[C@H](CO)[C@@H](O)[C@@H]1O [Nelarabine, nelarabine, reference compound]
EFS (median event free survival) [16, 22]: 28.4 days
T-C [16, 22]: 19.1 days
T/C [16, 22]: 3.1 days
human leukemia levels in the PB, BM or spleen at Day 28 ([16]; nelarabine 125 mg/kg IP Days 0–4, 14–18): did not significantly decrease
